Experimental data reported in article PMC8386104 (RSC Chemical Biology, 2020).
Bridge positions count the residues as written; N and C are the ends. Ends that are not written are not given here. Peptide text beside a SMILES is read from it.

Legend:
p53:MDM2 = conditions: read-out: inhibition of p53:MDM2; previously reported; cited from earlier work
[1] = Stability of peptides in human serum; type: in vitro ADME; conditions: 25% (v/v) human serum, pH 7.5
Summary of the method: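 Peptide (50 μM final) was held 0, 1, 2, 4, 8 and 24 h in 25% (v/v) human serum in PBS (pH 7.5). Serum proteins were precipitated with ACN containing 2% TFA. The full-length peptide peak (MS-confirmed) was quantified by RP-HPLC at 215 nm as a percentage of 0 h recovery. A PBS-only incubation served as control. Single experiment, three technical replicates.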

MDM2 = MDM2 (Homo sapiens, UniProt Q00987); assay: Fluorescence polarization competition, F-pDI:MDM2; type: binding; conditions: for IC50, inhibition of F-pDI:MDM2 interaction: fluorescence polarization, 10 nM F-pDI, 8 nM MDM2, Tris buffer, three technical replicates
Sequence of MDM2 (Q00987 whole entry): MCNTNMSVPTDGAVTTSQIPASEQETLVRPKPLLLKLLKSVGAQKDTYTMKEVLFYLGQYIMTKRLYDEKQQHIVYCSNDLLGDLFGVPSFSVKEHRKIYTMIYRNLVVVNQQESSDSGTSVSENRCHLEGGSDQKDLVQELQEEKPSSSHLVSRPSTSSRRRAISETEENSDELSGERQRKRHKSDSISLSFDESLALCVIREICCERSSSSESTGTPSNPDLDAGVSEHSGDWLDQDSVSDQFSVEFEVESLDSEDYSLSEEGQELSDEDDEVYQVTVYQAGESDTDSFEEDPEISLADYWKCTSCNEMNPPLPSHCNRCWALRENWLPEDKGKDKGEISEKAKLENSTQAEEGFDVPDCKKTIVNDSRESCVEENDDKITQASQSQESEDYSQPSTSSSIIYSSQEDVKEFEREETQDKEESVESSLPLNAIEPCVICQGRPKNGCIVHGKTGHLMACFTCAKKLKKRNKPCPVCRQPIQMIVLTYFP

MDMX = target: T1, MDMX (Homo sapiens, UniProt O15151); assay: Fluorescence polarization competition, F-pDI:MDMX; type: binding; conditions: for IC50, inhibition of F-pDI:MDMX interaction: fluorescence polarization, 10 nM F-pDI, 45 nM MDMX, Tris buffer, three technical replicates
T1 sequence (O15151 1-490): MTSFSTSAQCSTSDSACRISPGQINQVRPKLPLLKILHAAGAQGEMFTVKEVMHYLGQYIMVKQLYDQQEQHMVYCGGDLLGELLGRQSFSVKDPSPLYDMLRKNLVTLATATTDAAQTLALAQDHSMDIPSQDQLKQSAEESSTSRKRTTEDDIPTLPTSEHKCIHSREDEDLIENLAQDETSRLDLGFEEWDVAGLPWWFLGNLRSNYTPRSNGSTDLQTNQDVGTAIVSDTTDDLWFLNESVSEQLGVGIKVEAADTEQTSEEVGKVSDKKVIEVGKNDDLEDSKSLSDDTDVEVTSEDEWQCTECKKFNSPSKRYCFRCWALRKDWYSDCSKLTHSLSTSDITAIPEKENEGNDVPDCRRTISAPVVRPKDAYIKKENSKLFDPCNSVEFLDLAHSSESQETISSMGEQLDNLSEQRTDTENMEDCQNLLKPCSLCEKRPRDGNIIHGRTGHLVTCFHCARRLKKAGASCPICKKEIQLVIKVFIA
Summary of the method: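 Competition fluorescence polarization with fluorescein-labeled pDI (p53 mimic) bound to MDMX, read at 489/515 nm. F-pDI:MDMX signal defined 0% inhibition and free F-pDI in Tris buffer 100%. Percent inhibition was taken from the change in polarization relative to F-pDI. IC50 came from Hill-fitted dose-response curves; three technical replicates.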

[2] = Cell toxicity, resazurin, HaCaT; type: cell-based; conditions: human, HaCaT keratinocyte cells
Summary of the method: (§1)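 Peptides serially diluted (0.25–32 μM) and incubated 24 h at 37 °C, 5% CO2 with 5000 cells/well. HEK293 was grown in DMEM and HaCaT in RPMI with 2 mM L-glutamine and 10 mM sodium pyruvate, both with 10% FBS and penicillin/streptomycin. Resazurin-to-resorufin fluorescence was read at 560/585 nm. Triton X-100 (0.1%) set 100% and PBS 0% toxicity. CC50 came from Hill-fitted curves; three independent experiments.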

[3] = Cell toxicity, resazurin, HEK293; type: cell-based; conditions: human, HEK293 embryonic kidney cells
Summary of the method: as §1

[4] = Cell toxicity, resazurin, PBMCs; type: cell-based; conditions: human, peripheral blood mononuclear cells (PBMCs)
Summary of the method: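 Heparinized blood from healthy donors was diluted 1:1 with PBS, separated on Ficoll-Paque (1400 rpm, 30 min) and the interface layer washed three times in PBS. Cells (5000/well) received serially diluted peptide (0.25–32 μM) for 24 h at 37 °C, 5% CO2, then a resazurin read at 560/585 nm. Triton X-100 (0.1%) set 100%, PBS 0%. CC50 came from a Hill fit; single experiment, three donors.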

RBC hemolysis = type: cell-based; conditions: human, red blood cells (RBCs), 0.25% v/v
Summary of the method: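 Donor RBCs were pelleted (4000 rpm, 1 min) and washed three times in PBS. Peptides diluted in PBS (0.25–32 μM) were incubated with RBCs (0.25% v/v final) for 1 h at 37 °C. After pelleting, supernatant A415 gave released hemoglobin. Triton X-100 (0.1% final) set 100% and PBS 0% hemolysis. Single experiment, RBCs from three donors.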

MM96L cells = assay: Live-cell confocal microscopy, intracellular location, MM96L; type: cell-based, human; conditions: spinning disc confocal, serum-free media, 1 and 4 μM cPF4PD-A488, 6 μM PF4P_pDI-A488, 1 μM cPF4Pext_pDI-A488
Summary of the method: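 MM96L cells were grown in RPMI with 2 mM L-glutamine, 10 mM sodium pyruvate and 10% FBS, and plated at 16 000 per chamber-slide well overnight (37 °C, 5% CO2). Cells were washed into serum-free medium and stained with MitoTracker Red (100 nM final, 5 min). Medium was then replaced with Alexa Fluor 488-labeled peptide in serum-free medium. Cells were imaged live over time at 37 °C, 5% CO2.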

MM96L melanoma cells = assay: Cell toxicity, resazurin, MM96L; type: cell-based, human; conditions: p53 WT, 24 h, 0.25–32 μM peptide, mean ± SD, three independent experiments
Summary of the method: (§2)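 5000 cells/well were exposed to serially diluted peptide (0.25–32 μM) for 24 h at 37 °C, 5% CO2. Viability was read by resazurin-to-resorufin fluorescence (ex 560, em 585 nm), with 0.1% Triton X-100 set as 100% toxicity and PBS as 0%. CC50 came from a Hill-slope saturation fit. Mean ± SD of three independent experiments on different days.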

MCF7 breast cancer cells = assay: Cell toxicity, resazurin, MCF7; type: cell-based, human; conditions: p53 WT, 24 h, 0.25–32 μM peptide, mean ± SD, three independent experiments
Summary of the method: as §2

[5] = tested on: HeLa cervical cancer cells; assay: Cell toxicity, resazurin, HeLa; type: cell-based, human; conditions: cervix, p53 WT (rep), 24 h, 0.25–32 μM peptide, mean ± SD, three independent experiments
Summary of the method: as §2

[6] = tested on: panel of cancerous and noncancerous cell lines, PBMCs and RBCs; assay: Cytotoxic activity across the panel of cell lines; type: cell-based, human; conditions: 24 h, resazurin (RBC 1 h hemolysis)
Summary of the method: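 Cell lines and PBMCs (Ficoll-separated from PBS-diluted heparinized blood, PBS-washed) were read by 24 h resazurin fluorescence; PBMC data came from one experiment with three donors. RBCs were washed in PBS, then incubated at 0.25% v/v with peptide in PBS for 1 h at 37 °C. After pelleting, supernatant A415 gave hemoglobin release, with 0.1% Triton X-100 as 100% and PBS as 0%.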

[7] = tested on: HCT116 colorectal cancer cells; assay: Cell toxicity, resazurin, HCT116; type: cell-based, human; conditions: p53 WT, 24 h, 0.25–32 μM peptide, mean ± SD, three independent experiments
Summary of the method: as §2

MDA-MB-231 cells [8] = assay: Internalization of labeled peptides, flow cytometry, MDA-MB-231; type: cell-based, human; conditions: read-out: FC50 (peptide concentration to detect fluorescence in 50% of cells), MDA-MB-231, 1 h, serum free medium, 0.06–2 μM labeled peptide, 10 000 cells, at least two independent experiments
Summary of the method: (§3)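 Cells were grown in DMEM with 10% FBS and seeded at 10^5 per well overnight (37 °C, 5% CO2). Serial dilutions of Alexa Fluor 488-labeled peptide in serum-free medium were added for 1 h, then cells were harvested. Flow cytometry used ex 488 nm/em 530/30 nm at 330 V, and readings were repeated after Trypan Blue quench (0.02% w/v final). % fluorescent cells was taken above the no-peptide threshold, and FC50 was fitted by Hill equation.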

MCF7 cells = assay: Internalization of labeled peptides, flow cytometry, MCF7; type: cell-based, human; conditions: read-out: FC50 (peptide concentration to detect fluorescence in 50% of cells), MCF7, 1 h, serum free medium, 0.06–2 μM labeled peptide, 10 000 cells, at least two independent experiments
Summary of the method: as §3

MDA-MB-231 cells [9] = assay: Live-cell confocal microscopy, intracellular location, MDA-MB-231; type: cell-based, human; conditions: spinning disc confocal, serum-free media, 4 μM (sub-lethal)

| Compound | remaining at 24 h, 50 μM [1] | CC50 at 24 h [2] | CC50 at 24 h [3] | CC50 at 24 h [4] | HC50 at 1 h (RBC hemolysis) | intracellular location, MM96L (MM96L cells) | CC50, MM96L (MM96L melanoma cells) | CC50, MCF7 (MCF7 breast cancer cells) | CC50, HeLa [5] | CC50, HCT116 [7] | further results |
| --- | --- | --- | --- | --- | --- | --- | --- | --- | --- | --- | --- |
| CC[C@H](C)[C@@H]1NC(=O)[C@H](CCCCN)NC(=O)[C@H](CCCCN)NC(=O)[C@H](Cc2ccc(O)cc2)NC(=O)[C@H](CC(C)C)NC(=O)[C@@H]2CCCN2C(=O)CNC(=O)CNC(=O)[C@@H](N)CSSC[C@@H](C(=O)N[C@@H](CCC(=O)O)C(=O)N[C@@H](CO)C(N)=O)NC(=O)[C@H](CC(C)C)NC(=O)[C@H](CCCCN)NC(=O)[C@H](CCCCN)NC(=O)[C@H]([C@@H](C)CC)NC(=O)[C@H]([C@@H](C)CC)NC(=O)[C@H](CCCCN)NC(=O)[C@H](CCCCN)NC(=O)[C@H](Cc2ccc(O)cc2)NC(=O)[C@H](CC(C)C)NC(=O)[C@@H]2CCCN2C(=O)[C@H](C)NC(=O)CNC(=O)CNC(=O)[C@H](CO)NC(=O)CNC(=O)CNC(=O)[C@H](CO)NC(=O)[C@H](CCC(=O)O)NC(=O)[C@H](CC(C)C)NC(=O)[C@H](CC(C)C)NC(=O)[C@H](CCCCN)NC(=O)[C@H](CCCCN)NC(=O)[C@H]([C@@H](C)CC)NC1=O [cPF4PD] (H-CGGPLYKKIIKKLLESGGSGGAPLYKKIIKKLCES-NH2; disulfide 1-33) | ~75% | 9.1 ± 0.7 µM | > 32 µM | 9.1 ± 1.3 µM | > 64 µM |  |  |  |  |  | IC50, inhibition of F-pDI:MDM2 interaction (MDM2): did not inhibit; IC50, inhibition of F-pDI:MDMX interaction (MDMX): did not inhibit |
| A488 GCGGPLYKKIIKKLLESIIKKGGXGGSGGLTFEHYWAQLTGGC* (disulfide) [cPF4Pext_pDI-A488] |  |  |  |  |  | enter directly into the cell cytoplasm |  |  |  |  |  |
| A488 LQAPLTFEHYWALLTSGGXGGAPLYKKIIKKLLES* [PF4P_pDI-A488] |  |  |  |  |  | enter directly into the cell cytoplasm |  |  |  |  |  |
| APLYKKIIKKLLES-NH2 [PF4P] |  | > 32 µM | > 32 µM | > 32 µM | > 64 µM |  | >32 µM | >32 µM | >32 µM |  | cytotoxic activity against the tested cells [6]: not active against any of the tested cells |
| CGGPLYKKIIKKLLESIIKKGGSGGSGGLTFEHYWAQLTGGC-NH2 (disulfide 1-42) [cPF4Pext_pDI] |  | 7.2 ± 0.3 µM | 19.1 ± 0.5 µM | 4.3 ± 0.4 µM | > 64 µM |  | 2.5 ± 0.1 µM | 18.6 ± 2.0 µM | ∼32 ± 5 μM | 11.7 ± 0.9 µM | IC50 (MDMX): 0.08 µM |
| CQAPLYKKIIKKLLESGGSGGAPLYKKIIKKLLCES* A488 (sidechain bridge or staple) [cPF4PD-A488] |  |  |  |  |  | enter directly into the cell cytoplasm |  |  |  |  | EC50 (MDA-MB-231 cells [8]): 0.16 µM; EC50 (MCF7 cells): 0.65 µM; intracellular location, MDA-MB-231 (MDA-MB-231 cells [9]): entry of the labeled peptide into the cytoplasm was observed within two hours |
| LQAPLTFEHYWALLTSGGSGGAPLYKKIIKKLLES-NH2 [PF4P_pDI] | 60% | 17.1 ± 1.6 µM | 27.5 ± 2.3 µM | > 32 µM | > 64 µM |  | 13.2 ± 0.7 µM | >32 µM | >32 µM | 25.5 ± 2.1 µM | inhibition at 0.001 µM (MDM2; read-out: inhibition of F-pDI binding to MDM2): > 50%; inhibition at 0.001 µM (MDMX; read-out: inhibition of F-pDI binding to MDMX): > 50% |
| LQAPLYKKIIKKLLESGGSGGAPLYKKIIKKLLES-NH2 [PF4PD] | 20% | 4.3 ± 0.2 µM | 13.7 ± 2.2 µM | 14 ± 0.9 µM | > 64 µM |  | 1.6 ± 0.1 µM | 17.6 ± 2.0 µM | 17.2 ± 2.2 µM | 4.8 ± 0.8 µM | IC50, inhibition of F-pDI:MDM2 interaction (MDM2): did not inhibit; IC50, inhibition of F-pDI:MDMX interaction (MDMX): did not inhibit |
